From ChEMBL document CHEMBL3992553, “New nitrofurans amenable by isocyanide multicomponent chemistry are active against multidrug-resistant and poly-resistant Mycobacterium tuberculosis” (Bioorg Med Chem, 2017)
In brackets after ≈: the same amount, converted by molar mass.

What was measured:
Assay type in all cases: functional
[1] = test system: Acinetobacter baumannii; assay: Antibacterial activity against Acinetobacter baumannii DSM 30007 after 18 hrs; details: DSM 30007, 18 h
Summary of the method: (§1)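 Broth microdilution MIC. Gram-negatives grown overnight at 37 °C in Müller-Hinton broth + 1% glucose, pH 7.2; Gram-positives in trypticase soy broth with yeast extract, pH 7.2. Inoculum 5×10^5 cfu/mL final. Serial dilutions from 100 µM down to 0.2 µM, DMSO ≤1%. 18 h at 37 °C, moist; OD600. MIC = lowest concentration completely suppressing growth.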

[2] = test system: Pseudomonas aeruginosa; assay: Antibacterial activity against Pseudomonas aeruginosa PA7 DSM 24068 after 18 hrs; details: PA7 DSM 24068, 18 h; summary of the method: as §1
[3] = test system: Mycobacterium tuberculosis; assay: Antimycobacterial activity against Mycobacterium tuberculosis H37Rv after 7 days by REMA; details: 168 h
Summary of the method: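 REMA. 3-week H37Rv culture (2nd generation on Löwenstein–Jensen) vortexed with glass beads, set to 1.0 McFarland in 7H9, diluted 20-fold in 7H9 + OADC. 2-fold dilutions, final 1.6–400 µg/mL, 200 µL wells. 7 days at 35 °C, then resazurin 18 h. Fluorescence ex 520/em 590. MIC where signal plateaued or matched the 1% population control (t test).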

[4] = test system: Escherichia coli; assay: Antibacterial activity against Escherichia coli DSM 1116 after 18 hrs; details: DSM 1116, 18 h; summary of the method: as §1
[5] = test system: Klebsiella pneumoniae; assay: Antibacterial activity against Klebsiella pneumoniae DSM 11678 after 18 hrs; details: DSM 11678, 18 h; summary of the method: as §1
[6] = test system: Staphylococcus aureus; assay: Antibacterial activity against methicillin-resistant Staphylococcus aureus RKI 11-02670 after 18 hrs; details: RKI 11-02670, 18 h; summary of the method: as §1
[7] = test system: Staphylococcus aureus; assay: Antibacterial activity against methicillin-resistant Staphylococcus aureus DSM 11822 after 18 hrs; details: DSM 11822, 18 h; summary of the method: as §1
[8] = test system: Enterococcus faecium; assay: Antibacterial activity against Enterococcus faecium DSM 20477 after 18 hrs; details: DSM 20477, 18 h; summary of the method: as §1
[9] = test system: Escherichia coli; assay: Growth inhibition of Escherichia coli DSM 1116 at 100 uM after 18 hrs relative to control; details: DSM 1116, 18 h, read-out: GI
Summary of the method: (§2)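 Gram-negative culture grown overnight at 37 °C in Müller-Hinton broth + 1% glucose, pH 7.2, then tested at 5×10^5 cfu/mL final. Compound at 100 µM from DMSO stock, DMSO ≤1%. Incubated 18 h at 37 °C under moist conditions. OD600 read; value reported as % growth inhibition.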

[10] = test system: Pseudomonas aeruginosa; assay: Growth inhibition of Pseudomonas aeruginosa PA7 DSM 24068 at 100 uM after 18 hrs relative to control; details: PA7 DSM 24068, 18 h, read-out: GI; summary of the method: as §2

SMILES | EC50 [1] | MIC [1] | EC50 [2] | MIC [2] | MIC [3] [µM] | EC50 [4] | MIC [4] [µM] | EC50 [5] | MIC [5] | EC50 [6] | MIC [6] | MIC [7] [µM] | EC50 [8] | MIC [8] | inhibition of growth at 100 µM [9] [%] | inhibition of growth at 100 µM [10] [%]
CC1(C(=O)NCc2ccccc2)CSCC(=O)N1/N=C/c1ccc([N+](=O)[O-])o1 (stereo unspecified) | > 100 µM | > 100 µM | > 100 µM | > 100 µM | > 100 | > 100 µM | > 100 | > 100 µM | > 100 µM | 64 µM | > 100 µM | > 100 | > 100 µM | > 100 µM | – | –
CC(C)(C)NC(=O)C1(C)COCC(=O)N1/N=C/c1ccc([N+](=O)[O-])o1 (stereo unspecified) | > 100 µM | > 100 µM | > 100 µM | > 100 µM | > 100 | > 100 µM | > 100 | > 100 µM | > 100 µM | 50 µM | > 100 µM | > 100 | > 100 µM | > 100 µM | – | –
CC1(C(=O)NCc2ccc(Cl)cc2)CCCC(=O)N1/N=C/c1ccc([N+](=O)[O-])o1 (stereo unspecified) | – | – | – | – | > 100 | – | – | – | – | 75 µM | 100 µM | 100 (≈ 41.9 µg/mL) | – | > 100 µM | 84 | 98
CC1(C(=O)NC2CCCCC2)COCC(=O)N1/N=C/c1ccc([N+](=O)[O-])o1 (stereo unspecified) | – | – | – | – | 66 (≈ 25 µg/mL) | – | – | – | – | 75 µM | 100 µM | 100 (≈ 37.8 µg/mL) | – | > 100 µM | 84 | 90
CC1(C(=O)NCc2ccccc2)COCC(=O)N1/N=C/c1ccc([N+](=O)[O-])o1 (stereo unspecified) | – | – | – | – | 65 (≈ 25.1 µg/mL) | – | – | – | – | 77 µM | 100 µM | 100 (≈ 38.6 µg/mL) | – | > 100 µM | 83 | 86
CC1(C(=O)NC2CCCCC2)CCC(=O)N1/N=C/c1ccc([N+](=O)[O-])o1 (stereo unspecified) | – | – | – | – | 70 (≈ 25.4 µg/mL) | – | – | – | – | 79 µM | ≥ 100 µM | > 100 | – | > 100 µM | 85 | 90
CC1(C(=O)NC2CCCCC2)CN(S(C)(=O)=O)CC(=O)N1/N=C/c1ccc([N+](=O)[O-])o1 (stereo unspecified) | > 100 µM | > 100 µM | > 100 µM | > 100 µM | 55 (≈ 25.1 µg/mL) | > 100 µM | > 100 | > 100 µM | > 100 µM | 35.7 µM | > 100 µM | > 100 | > 100 µM | > 100 µM | – | –
NCC[C@H](O)C(=O)N[C@@H]1C[C@H](N)[C@@H](O[C@H]2O[C@H](CN)[C@@H](O)[C@H](O)[C@H]2O)[C@H](O)[C@H]1O[C@H]1O[C@H](CO)[C@@H](O)[C@H](N)[C@H]1O [AMIKACIN] | – | – | 3.8 µg/mL | 4.5 µg/mL | – | – | – | – | – | – | – | – | – | – | – | –
O=C(O)c1cn(C2CC2)c2cc(N3CCNCC3)c(F)cc2c1=O [CIPROFLOXACIN] | 0.2 µg/mL | 0.2 µg/mL | – | – | – | 0.01 µg/mL | – | 0.05 µg/mL | 0.07 µg/mL | – | – | – | 2.29 µg/mL | 8 µg/mL | – | –
CC(=O)NC[C@H]1CN(c2ccc(N3CCOCC3)c(F)c2)C(=O)O1 [LINEZOLID] | – | – | – | – | – | – | – | – | – | 0.25 µg/mL | 0.62 µg/mL | – | – | – | – | –
